The results in this text go back to ChEMBL document CHEMBL3045526, “Tailoring the structure of aminobisphosphonates to target plant P5C reductase” (J Agric Food Chem, 2008).

pIC50: −log10 of the molar value.

For this assay, the target named is T1, Pyrroline-5-carboxylate reductase (Arabidopsis thaliana, UniProt P54904).
T1 sequence (P54904 whole entry): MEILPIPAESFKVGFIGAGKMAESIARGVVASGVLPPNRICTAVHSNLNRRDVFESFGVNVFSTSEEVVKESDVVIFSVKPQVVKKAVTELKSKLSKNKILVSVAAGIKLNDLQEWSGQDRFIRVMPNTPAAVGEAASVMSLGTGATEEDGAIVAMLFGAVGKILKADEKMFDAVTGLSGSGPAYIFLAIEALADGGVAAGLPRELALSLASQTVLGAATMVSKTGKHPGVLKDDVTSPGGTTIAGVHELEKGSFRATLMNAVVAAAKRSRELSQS
The assay is described as follows: Inhibition of Arabidopsis thaliana P5C assessed as reduction in NADH oxidation incubated at 35 degC up to 10 min. In a few lines:
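P5C reductase partially purified from stationary-phase A. thaliana cultured cells. Forward reaction run in 100 mM Tris-HCl pH 8.0, 0.1 mM MgCl2, 2 mM DL-P5C, 0.25 mM NADH, with 0.15–0.20 nkat enzyme. A340 followed at 35 °C for up to 10 min against P5C-free blanks. Inhibitor final 5 µM–5 mM (pH 7.5–8.0), triplicate. IC50 by linear regression of % activity vs log concentration.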

As to `O=P(O)(O)C(O)c1cccc(Cl)c1Cl` (racemic) [(2,3-DICHLOROPHENYL)(HYDROXY)METHYLPHOSPHONIC ACID], the pIC50 (usually the IC50 on a negative log10 scale, so that one unit is a factor of ten) was 2.31.
On to `O=P(O)(O)C(O)c1ccc(Cl)cc1Cl` (racemic) [(2,4-DICHLOROPHENYL)(HYDROXY)METHYLPHOSPHONIC ACID], for which the pIC50 is 2.24.
In the case of `O=P(O)(O)C(O)c1c(Cl)cccc1Cl` (racemic) [(2,6-DICHLOROPHENYL)(HYDROXY)METHYLPHOSPHONIC ACID], the pIC50 was 2.09.
With `O=P(O)(O)C(O)c1ccccc1Cl` (racemic) [(2-CHLOROPHENYL)(HYDROXY)METHYLPHOSPHONIC ACID] the figure was 2.15; with `O=P(O)(O)C(O)c1ccc(Cl)c(Cl)c1` (racemic) [(3,4-DICHLOROPHENYL)(HYDROXY)METHYLPHOSPHONIC ACID], 2.85.
On to `O=P(O)(O)C(O)c1cccc(Cl)c1` (racemic) [(3-CHLOROPHENYL)(HYDROXY)METHYLPHOSPHONIC ACID], for which the pIC50 was 2.29.
On to `O=P(O)(O)C(O)c1ccc(Cl)cc1` (racemic) [(4-CHLOROPHENYL)(HYDROXY)METHYLPHOSPHONIC ACID], for which the pIC50 is 1.34.
Under `NC(c1cccc(Cl)c1Cl)P(=O)(O)O` (racemic) [AMINO(2,3-DICHLOROPHENYL)METHYLPHOSPHONIC ACID] stands 2.34.
Consider `COc1cccc(C(N)P(=O)(O)O)c1OC` (racemic) [AMINO(2,3-DIMETHOXYPHENYL)METHYLPHOSPHONIC ACID], for which the pIC50 was 1.80.
As to `NC(c1ccc(Cl)cc1Cl)P(=O)(O)O` (racemic) [AMINO(2,4-DICHLOROPHENYL)METHYLPHOSPHONIC ACID], the pIC50 is 2.09.
Under `NC(c1ccccc1Br)P(=O)(O)O` (racemic) [AMINO(2-BROMOPHENYL)METHYLPHOSPHONIC ACID] stands 1.20.
As to `NC(c1ccccc1Cl)P(=O)(O)O` (racemic) [AMINO(2-CHLOROPHENYL)METHYLPHOSPHONIC ACID], the pIC50 is 1.97.
As to `NC(c1ccccc1F)P(=O)(O)O` (racemic) [AMINO(2-FLUOROPHENYL)METHYLPHOSPHONIC ACID], the pIC50 is 2.18.
Regarding `NC(c1cccc(Cl)c1)P(=O)(O)O` (racemic) [AMINO(3-CHLOROPHENYL)METHYLPHOSPHONIC ACID], the pIC50 was 1.45.
As for `O=P(O)(O)C(Nc1cccc(Cl)c1Cl)P(=O)(O)O` [2,3-DICHLOROPHENYLAMINOMETHYLENEBISPHOSPHONIC ACID], the pIC50 was 3.99.
Take `O=P(O)(O)C(Nc1ccc(Cl)cc1Cl)P(=O)(O)O` [2,4-DICHLOROPHENYLAMINOMETHYLENEBISPHOSPHONIC ACID]: the pIC50 is 3.30.
Turning to `O=P(O)(O)C(Nc1cc(Cl)ccc1Cl)P(=O)(O)O` [2,5-DICHLOROPHENYLAMINOMETHYLENEBISPHOSPHONIC ACID], the negative-log IC50 (pIC50) is 3.14.
As for `O=P(O)(O)C(Nc1c(Cl)cccc1Cl)P(=O)(O)O` [2,6-DICHLOROPHENYLAMINOMETHYLENEBISPHOSPHONIC ACID], the pIC50 was 3.95.
Under `O=P(O)(O)C(Nc1ccc(Cl)c(Cl)c1)P(=O)(O)O` [3,4-DICHLOROPHENYLAMINOMETHYLENEBISPHOSPHONIC ACID] stands 3.57; under `O=P(O)(O)C(Nc1cc(Cl)cc(Cl)c1)P(=O)(O)O` [(3,5-DICHLOROPHENYLAMINO)METHYLENEDIPHOSPHONIC ACID], 4.11; under `O=P(O)(O)C(Nc1ccc(Cl)cc1)P(=O)(O)O` [(4-CHLOROPHENYLAMINO)METHYLENEDIPHOSPHONIC ACID], 3.07.
